Assay results: article PMC11750580 (Toxicology Reports, 2024)

How the values were obtained:
CYP1A genes = conditions: HepaRG cells; cited from earlier work
MTT cytotoxicity, Caco-2 = assay type: cell-based; conditions: human, Caco-2 cells
[1] = biological target: T1, human aryl hydrocarbon receptor (AhR) (Homo sapiens, UniProt P35869); test: cell-based
T1 sequence (P35869 11-848): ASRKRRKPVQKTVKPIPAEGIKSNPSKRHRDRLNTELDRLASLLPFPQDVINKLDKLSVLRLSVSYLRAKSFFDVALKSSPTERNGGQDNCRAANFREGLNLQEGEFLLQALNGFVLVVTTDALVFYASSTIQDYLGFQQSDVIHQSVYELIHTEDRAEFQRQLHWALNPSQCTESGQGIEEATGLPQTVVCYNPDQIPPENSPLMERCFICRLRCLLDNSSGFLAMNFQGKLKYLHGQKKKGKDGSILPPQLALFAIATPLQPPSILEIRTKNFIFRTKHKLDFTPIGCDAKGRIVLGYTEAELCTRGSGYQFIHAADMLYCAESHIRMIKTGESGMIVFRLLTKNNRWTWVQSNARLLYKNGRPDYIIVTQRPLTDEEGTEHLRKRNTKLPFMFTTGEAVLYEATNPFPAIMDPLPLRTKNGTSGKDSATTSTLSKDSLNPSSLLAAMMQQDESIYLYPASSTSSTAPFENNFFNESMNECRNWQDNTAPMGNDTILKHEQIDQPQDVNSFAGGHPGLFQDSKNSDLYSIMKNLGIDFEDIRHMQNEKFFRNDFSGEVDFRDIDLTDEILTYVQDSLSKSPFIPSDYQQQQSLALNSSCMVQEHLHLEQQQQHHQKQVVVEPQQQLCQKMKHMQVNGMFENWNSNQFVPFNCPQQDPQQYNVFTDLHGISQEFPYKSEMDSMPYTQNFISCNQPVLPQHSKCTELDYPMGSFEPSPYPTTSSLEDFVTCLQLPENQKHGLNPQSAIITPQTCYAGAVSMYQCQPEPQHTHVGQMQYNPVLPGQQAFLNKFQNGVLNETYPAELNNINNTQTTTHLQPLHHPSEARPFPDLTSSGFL

MTT cytotoxicity, HepG2 = assay type: cell-based; conditions: human, HepG2 cells
Caco-2 cells [2] = test: Cell proliferation and migration; assay type: cell-based, human; conditions: for proliferation speed compared to control (100 %): Caco-2, 1 µM, 24 h; for effect on cell proliferation rate vs media control: Caco-2, 10 µM, p < 0.05; for effect on growth and proliferation vs media control: Caco-2, any tested concentration (0.1, 1, 10 µM)
How it was run: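 Cells were seeded at 100,000 cells/mL in 48-well plates and grown to 90–100 % confluence. Each monolayer was scratched with a pipette tip. Medium was then replaced with exposure medium containing 0.1, 1 or 10 µM test compound; cytochalasin D (1 mM) was the positive control. Wells were imaged by automated phase-contrast microscopy every 30 min for 24 h. Read-outs were cell-free area (mm2) and proliferation rate relative to media control (n = 8–16; one-way ANOVA, Dunnett's).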

MTT cytotoxicity, HepaRG = assay type: cell-based, human; conditions: human, HepaRG cells (differentiated)
Caco-2 cells [3] = conditions: cited from earlier work
MTT cytotoxicity, MRC-5 = assay type: cell-based; conditions: human, MRC-5 cells
MTT cytotoxicity, MSC = assay type: cell-based, human; conditions: human, adipose-derived mesenchymal stem cells (MSC)
[4] = biological target: T1, human aryl hydrocarbon receptor (AhR); conditions: HepG2-AhR Lucia cells
MTT cytotoxicity, T47D = assay type: cell-based; conditions: human, T47D cells
HepaRG cells = test: MTT cytotoxicity, HepaRG; assay type: cell-based, human; conditions: HepaRG, 24 h exposure, MTT, average ± SD
goats = conditions: oral, 0.16 g/kg body weight, within 4–24 h; cited from earlier work
Caco-2 cells [5] = conditions: Caco-2, 500–1000 µM, 72-hour exposure; ref Tomii et al. 31; cited from earlier work
V79 379 A cells = conditions: 0.1 mM, 2-hour exposure; cited from earlier work
MCF-7 cells = conditions: MCF-7, 100 µM; cited from earlier work
MRC-5 cells = conditions: MRC-5, 30 µg/mL, exposure duration not specified; ref Yap et al. 52; cited from earlier work
[6] = test system: adipose-derived mesenchymal stem cells (MSC); test: MTT cytotoxicity, MSC; assay type: cell-based, human; conditions: MSC, 24 h exposure, MTT, average ± SD
[7] = Indole derivatives quantification in cell media; assay type: physicochemical; conditions: after 24 h of incubation
How it was run: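 Test compounds in cell media were measured by reversed-phase HPLC with fluorescence detection on a C18 column (2.2 µm, 150 × 2.1 mm) at 30 °C. A binary gradient ran from 50 mM KH2PO4 (pH 3.3) to that buffer/acetonitrile 700:300. Excitation was 270 nm and emission 350 nm. Compounds were identified by co-chromatography with authentic standards and quantified by peak area.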

[8] = test system: V79–4 Chinese hamster fibroblasts; conditions: V79–4, 300 µM; cited from earlier work

**Q.** Which “induction of CYP1A genes, % of the level of TCDD” value (CYP1A genes) does the source give for Cn1ccc2ccccc21 [1-MI] here?
**A.** about 50%

**Q.** Which EC50 at 24 h (MTT cytotoxicity, Caco-2) does the source give for O=Cc1c[nH]c2ccccc12 [I3A, indole-3-aldehyde] here?
**A.** > 100000 nM

**Q.** What about the EC50 [1] of the same compound?
**A.** 40 nM

**Q.** And the EC50 at 24 h (MTT cytotoxicity, HepG2)?
**A.** > 100000 nM

**Q.** What about the “proliferation speed compared to control (100 %)” value (Caco-2 cells [2]) of the same compound?
**A.** 71.3 ± 5.1%

**Q.** What about the “effect on cell proliferation rate vs media control” value (Caco-2 cells [2]) of the same compound?
**A.** significant reduction in cell proliferation rates

**Q.** And the EC50 at 24 h (MTT cytotoxicity, HepaRG)?
**A.** 1980 ± 730 nM

**Q.** What about the “reduction in cell viability” value (Caco-2 cells [3]; Caco-2, 160 µM, ref Liu et al. 30) of the same compound?
**A.** 89.6%

**Q.** And the EC50 at 24 h (MTT cytotoxicity, MRC-5)?
**A.** 49800 ± 14500 nM

**Q.** What about the EC50 at 24 h (MTT cytotoxicity, MSC) of the same compound?
**A.** 1870 ± 830 nM

**Q.** And the AhR agonist character [4]?
**A.** strong agonists

**Q.** What about the EC50 at 24 h (MTT cytotoxicity, T47D) of the same compound?
**A.** > 100000 nM

**Q.** Which results are given for O=C(O)CCc1c[nH]c2ccccc12 [IPA, indole-3-propionic acid]?
**A.** EC50 at 24 h (MTT cytotoxicity, Caco-2): > 100000 nM; EC50 [1]: 110 nM; EC50 at 24 h (MTT cytotoxicity, HepG2): > 100000 nM; effect on growth and proliferation vs media control (Caco-2 cells [2]): no significant differences; EC50 at 24 h (MTT cytotoxicity, HepaRG): > 100000 nM; Cytotoxic evaluation (EC50) (HepaRG cells): no sensitivity; EC50 at 24 h (MTT cytotoxicity, MRC-5): 910 ± 100 nM; EC50 at 24 h (MTT cytotoxicity, MSC): 400 ± 140 nM; AhR agonist character [4]: strong agonists; EC50 at 24 h (MTT cytotoxicity, T47D): 2020 ± 130 nM

**Q.** For c1ccc2c(c1)cc1ccc3cccc4ccc2c1c34 [BaP, benzo[a]pyrene, reference compound], which AhR agonist character [4] is on record?
**A.** partial agonists

**Q.** What does the source list for Cc1c[nH]c2ccccc12 [3-MI, 3-methylindole]?
**A.** EC50 at 24 h (MTT cytotoxicity, Caco-2): > 100000 nM; pulmonary toxicity findings (goats): severe pulmonary edema, denuded bronchioles, and necrotic alveolar cells; induction of CYP1A genes, % of the level of TCDD (CYP1A genes): about 50%; EC50 [1]: 1400 nM; EC50 at 24 h (MTT cytotoxicity, HepG2): > 100000 nM; effect on cell proliferation vs media control (Caco-2 cells [2]; Caco-2, 0.1 µM): significant decrease in proliferation; proliferation speed compared to control (100 %) (Caco-2 cells [2]): 68.2 ± 7.4%; effect on cell proliferation rate vs media control (Caco-2 cells [2]): significant reduction in cell proliferation rates; EC50 at 24 h (MTT cytotoxicity, HepaRG): 66400 ± 21800 nM; EC50 at 24 h (MTT cytotoxicity, MRC-5): 21900 ± 8060 nM; EC50 at 24 h (MTT cytotoxicity, MSC): 330 ± 100 nM; AhR agonist character [4]: partial agonists; EC50 at 24 h (MTT cytotoxicity, T47D): > 100000 nM

**Q.** For O=C(O)c1c[nH]c2ccccc12 [I3CA, indole-3-carboxylic acid], which EC50 at 24 h (MTT cytotoxicity, Caco-2) is on record?
**A.** > 100000 nM

**Q.** What about the EC50 [1] of the same compound?
**A.** 880 nM

**Q.** What about the EC50 at 24 h (MTT cytotoxicity, HepG2) of the same compound?
**A.** > 100000 nM

**Q.** And the “effect on cell proliferation rate vs media control” value (Caco-2 cells [2])?
**A.** significant reduction in cell proliferation rates

**Q.** And the EC50 at 24 h (MTT cytotoxicity, HepaRG)?
**A.** 53000 ± 12100 nM

**Q.** What about the EC50 at 24 h (MTT cytotoxicity, MRC-5) of the same compound?
**A.** 520 ± 80 nM

**Q.** And the EC50 at 24 h (MTT cytotoxicity, MSC)?
**A.** 640 ± 310 nM

**Q.** And the AhR agonist character [4]?
**A.** strong agonists

**Q.** What about the EC50 at 24 h (MTT cytotoxicity, T47D) of the same compound?
**A.** > 100000 nM

**Q.** With O=C(O)Cc1c[nH]c2ccccc12 [IAA, indole-3-acetic acid] as the compound, how does the EC50 at 24 h (MTT cytotoxicity, Caco-2) read?
**A.** 520 ± 120 nM

**Q.** And the “effect on cell count and cytotoxicity (LDH assay)” value (Caco-2 cells [5])?
**A.** reduced Caco-2 cell count without causing cytotoxicity

**Q.** What about the EC50 at 24 h (MTT cytotoxicity, HepG2) of the same compound?
**A.** > 100000 nM

**Q.** What about the “effect on growth and proliferation vs media control” value (Caco-2 cells [2]) of the same compound?
**A.** no significant differences

**Q.** What about the EC50 at 24 h (MTT cytotoxicity, HepaRG) of the same compound?
**A.** 2210 ± 320 nM

**Q.** What about the cytotoxic response (V79 379 A cells) of the same compound?
**A.** did not show a cytotoxic response

**Q.** What about the cytotoxicity (MCF-7 cells) of the same compound?
**A.** did not show cytotoxicity

**Q.** And the cytotoxic effects (MRC-5 cells)?
**A.** no cytotoxic effects

**Q.** What about the EC50 at 24 h (MTT cytotoxicity, MRC-5) of the same compound?
**A.** 2550 ± 1950 nM

**Q.** What about the EC50 at 24 h (MTT cytotoxicity, MSC) of the same compound?
**A.** > 100000 nM

**Q.** And the “Cytotoxic evaluation (EC50)” value [6]?
**A.** did not show toxicity

**Q.** What about the EC50 at 24 h (MTT cytotoxicity, T47D) of the same compound?
**A.** 1680 ± 460 nM

**Q.** Which AhR agonist character [4] does the source give for O=c1cc(-c2ccccc2)oc2ccc3ccccc3c12 [BNF, β-naphthoflavone, reference compound] here?
**A.** partial agonists

**Q.** For Cc1ccc2cc[nH]c2c1 [6-MI], which “induction of CYP1A gene expression” value (CYP1A genes) is on record?
**A.** comparable to TCDD

**Q.** With c1ccc2[nH]ccc2c1 [Indole, indole] as the compound, how does the EC50 at 24 h (MTT cytotoxicity, Caco-2) read?
**A.** > 100000 nM

**Q.** And the EC50 [1]?
**A.** 32100 nM

**Q.** What about the “recovery rate in cell media (actual vs nominal concentration)” value [7] of the same compound?
**A.** exceeding 100%

**Q.** What about the EC50 at 24 h (MTT cytotoxicity, HepG2) of the same compound?
**A.** > 100000 nM

**Q.** And the “effect on cell proliferation rate vs media control” value (Caco-2 cells [2])?
**A.** significant reduction in cell proliferation rates

**Q.** And the EC50 at 24 h (MTT cytotoxicity, HepaRG)?
**A.** > 100000 nM

**Q.** What about the “concentration inducing toxic effects” value (Caco-2 cells [3]; Caco-2) of the same compound?
**A.** 5000 µM

**Q.** And the EC50 at 24 h (MTT cytotoxicity, MRC-5)?
**A.** > 100000 nM

**Q.** And the EC50 at 24 h (MTT cytotoxicity, MSC)?
**A.** > 100000 nM

**Q.** What about the AhR agonist character [4] of the same compound?
**A.** weak AhR ligand

**Q.** What about the EC50 at 24 h (MTT cytotoxicity, T47D) of the same compound?
**A.** > 100000 nM

**Q.** For Clc1cc2c(cc1Cl)Oc1cc(Cl)c(Cl)cc1O2 [TCDD, 2,3,7,8-tetrachlorodibenzo-p-dioxin, reference compound], which EC50 [1] is on record?
**A.** 0.3 to 2.3 nM

**Q.** For O=Cc1ccc2cc[nH]c2c1 [indole-6-carboxaldehyde], which toxicity [8] is on record?
**A.** no toxicity

**Q.** For Cc1cccc2[nH]ccc12 [4-MI], which “induction of CYP1A gene expression” value (CYP1A genes) is on record?
**A.** comparable to TCDD
